The list is not random: actives were taken first. Their share in the collection is about 0.79%.
bIAP inhibitor: intestinal alkaline phosphatase (bovine) inhibition | purified bovine IAP, CDP-star luminescence, 30 min | inhibition, % at 20 µM | 190,000 tested, under 10 active;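 active = over 50% inhibition of intestinal alkaline phosphatase at 20 µM in the single-dose screen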
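Incubation: 30 min reaction at room temperature / Material: purified bovine intestinal alkaline phosphatase (IAP) enzyme / Input: enzyme at 1/65,000,000 dilution / Dosing: 20 µM single dose / Signal: CDP-star luminescence signal / Reagent: CDP-star chemiluminescent phosphatase substrate, 30 µM final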
bIAP act: increases bovine intestinal alkaline phosphatase activity; purified bovine IAP, CDP-star luminescence, 30 min; stronger effect = higher value; fold of DMSO-control signal, blank-subtracted; activation factor at 20 µM; 200,000 tested, 0.17% active; AID 1016;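 active = activation factor of 2 or more at 20 µM, a signal rise over negative controls twice the positive control's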
mIAP activ: mouse IAP activation; muIAP, CDP-Star luminescence, 30 min; stronger effect = higher value; 1 = vehicle-only enzyme signal, 0 = enzyme-free wells; 330,000 tested, 0.24% active; activation factor at 10 µM; AID 2805;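 active = activation factor of at least 2 at 20 µM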
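System: Mouse IAP enzyme | Also added: CDP-Star substrate | Dosing: Compounds dispensed in DMSO | Schedule: 30 min enzyme-substrate-compound incubation at room temperature | Technique: Chemiluminescence readout | Control set: DMSO-only wells and no-enzyme negative control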
hIAP act: increases human intestinal alkaline phosphatase activity; P09923; purified human IAP, CDP-Star luminescence, 30 min; stronger effect = higher value; 1 = vehicle-only enzyme, 0 = enzyme-free background; activation factor at 10 µM; 330,000 tested, 0.16% active; AID 2524;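 active = activation factor of the enzyme at least 2-fold when tested at 20 µM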
Target sequence (P09923 whole entry, looked up): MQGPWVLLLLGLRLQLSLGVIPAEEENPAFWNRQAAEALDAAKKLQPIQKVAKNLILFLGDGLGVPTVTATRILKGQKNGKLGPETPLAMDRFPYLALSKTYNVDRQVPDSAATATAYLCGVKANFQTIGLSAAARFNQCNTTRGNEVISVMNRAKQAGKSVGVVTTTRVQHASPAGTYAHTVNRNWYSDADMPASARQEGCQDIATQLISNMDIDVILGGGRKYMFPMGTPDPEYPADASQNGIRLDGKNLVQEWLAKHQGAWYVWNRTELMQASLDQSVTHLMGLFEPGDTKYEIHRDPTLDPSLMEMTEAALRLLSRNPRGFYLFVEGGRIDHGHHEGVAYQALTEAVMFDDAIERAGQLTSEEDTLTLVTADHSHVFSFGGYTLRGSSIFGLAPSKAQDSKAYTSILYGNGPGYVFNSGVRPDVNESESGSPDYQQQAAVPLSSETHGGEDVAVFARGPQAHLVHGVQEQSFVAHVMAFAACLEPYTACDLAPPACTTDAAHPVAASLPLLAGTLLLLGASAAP
hIAP inh: blocks human intestinal alkaline phosphatase | P09923 | purified IAP, CDP-Star luminescence, 30 min | inhibition, % at 10 µM | 330,000 tested, 0.12% active | AID 2544;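 active = inhibition reaching a set limit with compound at 10 µM in the primary screen, cut at about 35% in these data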
mIAP block: mouse IAP inhibition; purified mouse IAP, CDP-Star luminescence, 30 min; AID 2806; 330,000 tested, 0.2% active; inhibition, % at 10 µM;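 active = inhibition of at least 40% at 10 µM in the primary screen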
Numbers stand for hits.

Results for CC(C)(C)c1ccc(NC(=O)Nc2ccc(F)cc2)cc1 ?
bIAP inhibitor: inactive; bIAP act: inactive; mIAP activ: 2.2; hIAP act: inactive; hIAP inh: inactive; mIAP block: inactive

What do the screens show for `CCCOC(=O)c1ccc(Oc2cn[nH]c2-c2ccc(OCC(=O)NN)cc2O)cc1`?
mIAP activ: inactive; hIAP act: inactive; hIAP inh: inactive; mIAP block: inactive

How did CN(C(=O)c1ccccc1)C1c2c(ccc3ccccc23)OCC1CO (configuration not stated) do in these assays?
mIAP activ: inactive; hIAP act: inactive; hIAP inh: inactive; mIAP block: inactive

How did CCc1ccc(NC(=O)C2CCN(S(=O)(=O)c3ccc4c(c3)CC(C)N4C(C)=O)CC2)cc1 (configuration not stated) do in these assays?
mIAP activ: 2.1; hIAP act: inactive; hIAP inh: inactive; mIAP block: inactive

Results for COc1ccccc1/C=C/C(=O)NCC(=O)N/N=C/c1ccc(C)o1 ?
mIAP activ: inactive; hIAP act: inactive; hIAP inh: inactive; mIAP block: inactive

What do the screens show for `NC1=NC(c2ccc(Br)cc2)n2c(nc3ccccc32)N1` (configuration not stated)?
bIAP inhibitor: inactive; bIAP act: inactive; mIAP activ: inactive; hIAP act: inactive; hIAP inh: inactive; mIAP block: inactive

What do the screens show for `CCOC(=O)Cn1nc(-c2ccc(F)cc2)oc1=O`?
bIAP inhibitor: inactive; bIAP act: inactive; mIAP activ: inactive; hIAP act: inactive; hIAP inh: inactive; mIAP block: inactive

Results for COc1ccc(C2=NOC(Cn3nc(-c4ccccc4)cc3C(=O)NCc3ccccc3OC)C2)cc1 (configuration not stated) ?
mIAP activ: 2.1; hIAP act: inactive; hIAP inh: inactive; mIAP block: inactive

What do the screens show for `CC(=O)N(C)c1ccc(NC(=O)COc2ccc(Br)cc2C)cc1`?
bIAP inhibitor: inactive; bIAP act: inactive; mIAP activ: inactive; hIAP act: inactive; hIAP inh: inactive; mIAP block: inactive

How did Cc1cc(-c2nn(-c3ccccc3F)cc2CNCCc2cnc[nH]2)c(C)s1 do in these assays?
bIAP inhibitor: inactive; bIAP act: 3; mIAP activ: inactive; hIAP act: inactive; hIAP inh: inactive; mIAP block: inactive

Results for COc1cc(NC(=O)c2ccc3c(c2)OCO3)c2ncccc2c1 ?
bIAP inhibitor: inactive; bIAP act: 11; mIAP activ: inactive; hIAP act: inactive; hIAP inh: inactive; mIAP block: inactive

Results for O=[N+]([O-])c1cc(-c2ncccn2)cs1 ?
bIAP inhibitor: inactive; bIAP act: 2.5; mIAP activ: inactive; hIAP act: inactive; hIAP inh: inactive; mIAP block: inactive

What do the screens show for `O=C(OCCN1CCN(C2=NS(=O)(=O)c3ccccc32)CC1)c1cccc(Br)c1`?
mIAP activ: inactive; hIAP act: inactive; hIAP inh: inactive; mIAP block: inactive

Results for CCOC(=O)Cn1nc(-c2ccccc2)c2cnc3ccc(CC)cc3c21 ?
bIAP inhibitor: inactive; bIAP act: inactive; mIAP activ: inactive; hIAP act: inactive; hIAP inh: inactive; mIAP block: inactive

Results for Cc1ccc(C)c(NC(=O)C2CCN(S(=O)(=O)c3ccc4c(c3)NC(=O)CO4)CC2)c1 ?
mIAP activ: inactive; hIAP act: inactive; hIAP inh: inactive; mIAP block: inactive

What do the screens show for `COc1cc(/C=N/N=C2/C(=O)Nc3ccccc32)ccc1O`?
bIAP inhibitor: inactive; bIAP act: inactive; mIAP activ: inactive; hIAP act: inactive; hIAP inh: inactive; mIAP block: inactive

Results for COc1cc2c(cc1OC)CN(C(=O)C(CCSC)NS(=O)(=O)c1ccc(C)cc1)CC2 (configuration not stated) ?
mIAP activ: inactive; hIAP act: inactive; hIAP inh: inactive; mIAP block: inactive

How did CC(NC(=O)COc1ccc(S(=O)(=O)N2CCCC2)cc1)c1ccccc1 (configuration not stated) do in these assays?
mIAP activ: inactive; hIAP act: inactive; hIAP inh: inactive; mIAP block: inactive

Results for CCCN(CCC)C(=O)CSc1nc2n[nH]c(C)c2c(=N)n1-c1ccc(OCC)cc1 ?
bIAP inhibitor: inactive; bIAP act: 2.1; mIAP activ: inactive; hIAP act: inactive; hIAP inh: inactive; mIAP block: inactive

How did CCOCCCNC(=S)N1C2CCC1CC(NC(=O)Nc1ccc(C(=O)OCC)cc1)C2 (configuration not stated) do in these assays?
bIAP inhibitor: inactive; bIAP act: inactive; mIAP activ: 2.2; hIAP act: inactive; hIAP inh: inactive; mIAP block: inactive

What do the screens show for `COc1ccc(OC)c(NC(=S)NCc2ccccc2OC)c1`?
bIAP inhibitor: inactive; bIAP act: inactive; mIAP activ: inactive; hIAP act: inactive; hIAP inh: inactive; mIAP block: inactive

Results for COC(=O)c1ccc(NC(=S)NCCC2=CCCCC2)cc1 ?
bIAP inhibitor: inactive; bIAP act: inactive; mIAP activ: 2.5; hIAP act: inactive; hIAP inh: inactive; mIAP block: inactive

How did COc1ccc(-c2csc(=Nc3ccccc3)n2CCO)cc1 do in these assays?
bIAP inhibitor: inactive; bIAP act: 2; mIAP activ: inactive; hIAP act: inactive; hIAP inh: inactive; mIAP block: inactive

Results for CCc1ccc(C(C)NC(=S)NCc2ccc(F)cc2)cc1 (configuration not stated) ?
mIAP activ: 2.1; hIAP act: inactive; hIAP inh: inactive; mIAP block: inactive

How did O=C(CCCN1C(=O)/C(=C\c2ccco2)SC1=S)Nc1ccc2ccccc2c1 do in these assays?
bIAP inhibitor: inactive; bIAP act: inactive; mIAP activ: inactive; hIAP act: inactive; hIAP inh: inactive; mIAP block: 41

Results for COc1ccc(-c2ccc(NC(=O)c3ccco3)cc2)nn1 ?
mIAP activ: inactive; hIAP act: inactive; hIAP inh: inactive; mIAP block: inactive

What do the screens show for `CCOC(=O)C1(CC2CCCCO2)CCN(C(=O)Nc2cccc(SC)c2)CC1` (configuration not stated)?
bIAP inhibitor: inactive; bIAP act: inactive; mIAP activ: 2.4; hIAP act: inactive; hIAP inh: inactive; mIAP block: inactive

What do the screens show for `CC(C)N=c1cc2n(-c3ccc(Cl)cc3)c3ccccc3nc-2cc1Nc1ccc(Cl)cc1`?
mIAP activ: inactive; hIAP act: inactive; hIAP inh: 39; mIAP block: inactive

Results for C[C@H](CO)N1C[C@H](C)[C@@H](CN(C)S(=O)(=O)c2ccccc2)Oc2ccc(NC(=O)C3CC3)cc2C1=O ?
mIAP activ: inactive; hIAP act: inactive; hIAP inh: inactive; mIAP block: inactive

Results for CC(=O)Nc1ccc(NC(=O)Nc2cccc(Cl)c2)cc1 ?
mIAP activ: inactive; hIAP act: inactive; hIAP inh: inactive; mIAP block: inactive

What do the screens show for `COc1cc(C(=O)N2CCN(C(=O)CC(C)C)CC2)cc(OC)c1OC`?
bIAP inhibitor: inactive; bIAP act: inactive; mIAP activ: inactive; hIAP act: inactive; hIAP inh: inactive; mIAP block: 40

How did O=C(N=Nc1c(O)[nH]c2ccccc12)c1cccc(S(=O)(=O)Nc2ccccc2Cl)c1 do in these assays?
bIAP inhibitor: inactive; bIAP act: inactive; mIAP activ: inactive; hIAP act: inactive; hIAP inh: inactive; mIAP block: inactive

Results for Cn1c(C(O)c2ccc3c(c2)OCO3)nc2ccccc21 (configuration not stated) ?
bIAP inhibitor: inactive; bIAP act: inactive; mIAP activ: inactive; hIAP act: inactive; hIAP inh: inactive; mIAP block: inactive

Source: PubChem
